Reference: ChEMBL document CHEMBL1154674, “Synthesis and evaluation of three 18F-labeled aminophenylbenzothiazoles as amyloid imaging agents” (J Med Chem, 2009)

Legend:
Type in all cases: ADME, organism-based
[1] = Biodistribution in NMRI mouse urine at 3.7 MBq/mL, iv after 2 mins by gamma counting; conditions: in vivo
Summary of the method: (§1)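 Male NMRI mice (30-40 g) under isoflurane (1.5-2.5% in oxygen) got 0.1 mL of HPLC-purified tracer diluted with 0.9% NaCl to 3.7 MBq/mL (ethanol ≤10%) via tail vein. Mice were decapitated at 2 or 60 min p.i., and organs, blood and urine were weighed and γ-counted. Values are background-corrected %ID or %ID/g, with blood mass taken as 7% of body mass.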

[2] = Biodistribution in NMRI mouse urine at 3.7 MBq/mL, iv after 60 mins by gamma counting; conditions: in vivo, 1 h; summary of the method: as §1
Kidney [3] = assay: Biodistribution in NMRI mouse kidney at 3.7 MBq/mL, iv after 2 mins by gamma counting; conditions: in vivo; summary of the method: as §1
Kidney [4] = assay: Biodistribution in NMRI mouse kidney at 3.7 MBq/mL, iv after 60 mins by gamma counting; conditions: in vivo, 1 h; summary of the method: as §1
Kidney [5] = assay: Biodistribution in NMRI mouse kidney assessed per gram of tissue at 3.7 MBq/mL, iv after 2 mins by gamma counting; conditions: in vivo; summary of the method: as §1
Kidney [6] = assay: Biodistribution in NMRI mouse kidney assessed per gram of tissue at 3.7 MBq/mL, iv after 60 mins by gamma counting; conditions: in vivo, 1 h; summary of the method: as §1
Kidney [7] = assay: Drug level in NMRI mouse kidney assessed as standard uptake value at 3.7 MBq/mL, iv after 2 mins by gamma counting; conditions: in vivo
Summary of the method: (§2)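 Male NMRI mice (30-40 g) were anaesthetised with isoflurane. Each received 0.1 mL of HPLC-purified tracer, diluted in 0.9% NaCl to 3.7 MBq/mL (ethanol ≤10%), via a tail vein. Mice were decapitated at 2 or 60 min. Organs were dissected, weighed and γ-counted with background correction. SUV = (organ cpm/organ weight)/(total recovered counts/body weight). Blood mass was taken as 7% of body mass.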

Kidney [8] = assay: Drug level in NMRI mouse kidney assessed as standard uptake value at 3.7 MBq/mL, iv after 60 mins by gamma counting; conditions: in vivo, 1 h; summary of the method: as §2
Liver [9] = assay: Biodistribution in NMRI mouse liver at 3.7 MBq/mL, iv after 2 mins by gamma counting; conditions: in vivo; summary of the method: as §1
Liver [10] = assay: Biodistribution in NMRI mouse liver at 3.7 MBq/mL, iv after 60 mins by gamma counting; conditions: in vivo, 1 h; summary of the method: as §1
Liver [11] = assay: Biodistribution in NMRI mouse liver assessed per gram of tissue at 3.7 MBq/mL, iv after 2 mins by gamma counting; conditions: in vivo
Liver [12] = assay: Biodistribution in NMRI mouse liver assessed per gram of tissue at 3.7 MBq/mL, iv after 60 mins by gamma counting; conditions: in vivo, 1 h; summary of the method: as §1
Liver [13] = assay: Drug level in NMRI mouse liver assessed as standard uptake value at 3.7 MBq/mL, iv after 2 mins by gamma counting; conditions: in vivo; summary of the method: as §2
Liver [14] = assay: Drug level in NMRI mouse liver assessed as standard uptake value at 3.7 MBq/mL, iv after 60 mins by gamma counting; conditions: in vivo, 1 h; summary of the method: as §2
[15] = Biodistribution in NMRI mouse spleen/pancreas at 3.7 MBq/mL, iv after 2 mins by gamma counting; conditions: in vivo; summary of the method: as §1
[16] = Biodistribution in NMRI mouse spleen/pancreas at 3.7 MBq/mL, iv after 60 mins by gamma counting; conditions: in vivo, 1 h; summary of the method: as §1
[17] = Biodistribution in NMRI mouse spleen/pancreas assessed per gram of tissue at 3.7 MBq/mL, iv after 2 mins by gamma counting; conditions: in vivo; summary of the method: as §1
[18] = Biodistribution in NMRI mouse spleen/pancreas assessed per gram of tissue at 3.7 MBq/mL, iv after 60 mins by gamma counting; conditions: in vivo, 1 h; summary of the method: as §1
[19] = Drug level in NMRI mouse spleen/pancreas assessed as standard uptake value at 3.7 MBq/mL, iv after 2 mins by gamma counting; conditions: in vivo; summary of the method: as §2
[20] = Drug level in NMRI mouse spleen/pancreas assessed as standard uptake value at 3.7 MBq/mL, iv after 60 mins by gamma counting; conditions: in vivo, 1 h; summary of the method: as §2
Lung [21] = assay: Biodistribution in NMRI mouse lung at 3.7 MBq/mL, iv after 2 mins by gamma counting; conditions: in vivo; summary of the method: as §1
Lung [22] = assay: Biodistribution in NMRI mouse lung at 3.7 MBq/mL, iv after 60 mins by gamma counting; conditions: in vivo, 1 h; summary of the method: as §1
Lung [23] = assay: Biodistribution in NMRI mouse lung assessed per gram of tissue at 3.7 MBq/mL, iv after 2 mins by gamma counting; conditions: in vivo; summary of the method: as §1
Lung [24] = assay: Biodistribution in NMRI mouse lung assessed per gram of tissue at 3.7 MBq/mL, iv after 60 mins by gamma counting; conditions: in vivo, 1 h; summary of the method: as §1
Lung [25] = assay: Drug level in NMRI mouse lung assessed as standard uptake value at 3.7 MBq/mL, iv after 2 mins by gamma counting; conditions: in vivo; summary of the method: as §2
Lung [26] = assay: Drug level in NMRI mouse lung assessed as standard uptake value at 3.7 MBq/mL, iv after 60 mins by gamma counting; conditions: in vivo, 1 h; summary of the method: as §2
Heart [27] = assay: Biodistribution in NMRI mouse heart at 3.7 MBq/mL, iv after 2 mins by gamma counting; conditions: in vivo; summary of the method: as §1
Heart [28] = assay: Biodistribution in NMRI mouse heart at 3.7 MBq/mL, iv after 60 mins by gamma counting; conditions: in vivo, 1 h; summary of the method: as §1
Heart [29] = assay: Biodistribution in NMRI mouse heart assessed per gram of tissue at 3.7 MBq/mL, iv after 2 mins by gamma counting; conditions: in vivo; summary of the method: as §1
Heart [30] = assay: Biodistribution in NMRI mouse heart assessed per gram of tissue at 3.7 MBq/mL, iv after 60 mins by gamma counting; conditions: in vivo, 1 h; summary of the method: as §1
Heart [31] = assay: Drug level in NMRI mouse heart assessed as standard uptake value at 3.7 MBq/mL, iv after 2 mins by gamma counting; conditions: in vivo; summary of the method: as §2
Heart [32] = assay: Drug level in NMRI mouse heart assessed as standard uptake value at 3.7 MBq/mL, iv after 60 mins by gamma counting; conditions: in vivo, 1 h; summary of the method: as §2
Intestine [33] = assay: Biodistribution in NMRI mouse intestine at 3.7 MBq/mL, iv after 2 mins by gamma counting; conditions: in vivo; summary of the method: as §1
Intestine [34] = assay: Biodistribution in NMRI mouse intestine at 3.7 MBq/mL, iv after 60 mins by gamma counting; conditions: in vivo, 1 h; summary of the method: as §1
Stomach [35] = assay: Biodistribution in NMRI mouse stomach at 3.7 MBq/mL, iv after 2 mins by gamma counting; conditions: in vivo; summary of the method: as §1
Stomach [36] = assay: Biodistribution in NMRI mouse stomach at 3.7 MBq/mL, iv after 60 mins by gamma counting; conditions: in vivo, 1 h; summary of the method: as §1
[37] = Biodistribution in NMRI mouse cerebrum at 3.7 MBq/mL, iv after 2 mins by gamma counting; conditions: in vivo; summary of the method: as §1
[38] = Biodistribution in NMRI mouse cerebrum at 3.7 MBq/mL, iv after 60 mins by gamma counting; conditions: in vivo, 1 h; summary of the method: as §1
[39] = Biodistribution in NMRI mouse cerebrum assessed per gram of tissue at 3.7 MBq/mL, iv after 2 mins by gamma counting; conditions: in vivo; summary of the method: as §1
[40] = Biodistribution in NMRI mouse cerebrum assessed per gram of tissue at 3.7 MBq/mL, iv after 60 mins by gamma counting; conditions: in vivo, 1 h; summary of the method: as §1
[41] = Drug level in NMRI mouse cerebrum assessed as standard uptake value at 3.7 MBq/mL, iv after 2 mins by gamma counting; conditions: in vivo; summary of the method: as §2
[42] = Drug level in NMRI mouse cerebrum assessed as standard uptake value at 3.7 MBq/mL, iv after 60 mins by gamma counting; conditions: in vivo, 1 h; summary of the method: as §2
Cerebellum [43] = assay: Biodistribution in NMRI mouse cerebellum at 3.7 MBq/mL, iv after 2 mins by gamma counting; conditions: in vivo; summary of the method: as §1
Cerebellum [44] = assay: Biodistribution in NMRI mouse cerebellum at 3.7 MBq/mL, iv after 60 mins by gamma counting; conditions: in vivo, 1 h; summary of the method: as §1
Cerebellum [45] = assay: Biodistribution in NMRI mouse cerebellum assessed per gram of tissue at 3.7 MBq/mL, iv after 2 mins by gamma counting; conditions: in vivo; summary of the method: as §1
Cerebellum [46] = assay: Biodistribution in NMRI mouse cerebellum assessed per gram of tissue at 3.7 MBq/mL, iv after 60 mins by gamma counting; conditions: in vivo, 1 h; summary of the method: as §1
Cerebellum [47] = assay: Drug level in NMRI mouse cerebellum assessed as standard uptake value at 3.7 MBq/mL, iv after 2 mins by gamma counting; conditions: in vivo; summary of the method: as §2
Cerebellum [48] = assay: Drug level in NMRI mouse cerebellum assessed as standard uptake value at 3.7 MBq/mL, iv after 60 mins by gamma counting; conditions: in vivo, 1 h; summary of the method: as §2
Blood [49] = assay: Biodistribution in NMRI mouse blood at 3.7 MBq/mL, iv after 2 mins by gamma counting; conditions: in vivo; summary of the method: as §1
Blood [50] = assay: Biodistribution in NMRI mouse blood at 3.7 MBq/mL, iv after 60 mins by gamma counting; conditions: in vivo, 1 h; summary of the method: as §1
Blood [51] = assay: Biodistribution in NMRI mouse blood assessed per gram of tissue at 3.7 MBq/mL, iv after 2 mins by gamma counting; conditions: in vivo; summary of the method: as §1
Blood [52] = assay: Biodistribution in NMRI mouse blood assessed per gram of tissue at 3.7 MBq/mL, iv after 60 mins by gamma counting; conditions: in vivo, 1 h; summary of the method: as §1
Blood [53] = assay: Drug level in NMRI mouse blood assessed as standard uptake value at 3.7 MBq/mL, iv after 2 mins by gamma counting; conditions: in vivo; summary of the method: as §2
Blood [54] = assay: Drug level in NMRI mouse blood assessed as standard uptake value at 3.7 MBq/mL, iv after 60 mins by gamma counting; conditions: in vivo, 1 h; summary of the method: as §2

In the case of Cc1ccc2nc(-c3ccc([18F])cc3)sc2c1, the Drug uptake [1] is reported as 0.2%, the Drug uptake [2] is reported as 3.3% and the Drug uptake (Kidney [3]) is reported as 5.8%. The Drug uptake (Kidney [4]) was 2.3%, the Drug uptake (Kidney [5]) was 9.3% and the Drug uptake (Kidney [6]) was 3.6%. It also gave an SUV (Kidney [7]) of 3.4, an SUV (Kidney [8]) of 1.4 and a Drug uptake (Liver [9]) of 24.8%. For the same molecule, the Drug uptake (Liver [10]) was 51.8%, the Drug uptake (Liver [11]) was 12% and the Drug uptake (Liver [12]) was 24.6%. The SUV (Liver [13]) was 4.5, the SUV (Liver [14]) was 9.2 and the Drug uptake [15] was 1.3%. The Drug uptake [16] was 0.1%, the Drug uptake [17] was 4% and the Drug uptake [18] was 0.4%. The SUV [19] was 1.5, the SUV [20] was 0.2 and the Drug uptake (Lung [21]) was 3.6%. It also gave a Drug uptake (Lung [22]) of 0.3%, a Drug uptake (Lung [23]) of 14.4% and a Drug uptake (Lung [24]) of 1.3%. The SUV (Lung [25]) was 5.3, the SUV (Lung [26]) was 0.5 and the Drug uptake (Heart [27]) was 0.9%. For the same molecule, the Drug uptake (Heart [28]) was 0.1%, the Drug uptake (Heart [29]) was 5.4% and the Drug uptake (Heart [30]) was 0.5%. The SUV (Heart [31]) was 2, the SUV (Heart [32]) was 0.2 and the Drug uptake (Intestine [33]) was 8.9%. It also gave a Drug uptake (Intestine [34]) of 19.3%, a Drug uptake (Stomach [35]) of 1.3% and a Drug uptake (Stomach [36]) of 1.1%. The Drug uptake [37] was 1.62%, the Drug uptake [38] was 0.07% and the Drug uptake [39] was 5.33%. It also gave a Drug uptake [40] of 0.27%, an SUV [41] of 1.97 and an SUV [42] of 0.1. For the same molecule, the Drug uptake (Cerebellum [43]) was 0.42%, the Drug uptake (Cerebellum [44]) was 0.04% and the Drug uptake (Cerebellum [45]) was 5.99%. The Drug uptake (Cerebellum [46]) was 0.39%, the SUV (Cerebellum [47]) was 2.21 and the SUV (Cerebellum [48]) was 0.15. It also gave a Drug uptake (Blood [49]) of 5.7%, a Drug uptake (Blood [50]) of 2.8% and a Drug uptake (Blood [51]) of 2.2%. The Drug uptake (Blood [52]) was 1.1%, the SUV (Blood [53]) was 0.8 and the SUV (Blood [54]) was 0.4.
